Measured values from different studies.
Protocols differ between the studies behind these lines.
EGFR del746-750: Epidermal growth factor receptor (EGFR, Homo sapiens, UniProt P00533, del746-750)
EGFR del747-750/T751S: Epidermal growth factor receptor (EGFR, Homo sapiens, UniProt P00533, del747-750/T751S)
EGFR A750P/del747-749: Epidermal growth factor receptor (EGFR, Homo sapiens, UniProt P00533, A750P/del747-749)
EGFR L858R: Epidermal growth factor receptor (EGFR, Homo sapiens, UniProt P00533, L858R)
EGFR T790M: Epidermal growth factor receptor (EGFR, Homo sapiens, UniProt P00533, T790M)
EGFR L861Q: Epidermal growth factor receptor (EGFR, Homo sapiens, UniProt P00533, L861Q)
EGFR del747-752/P753S: Epidermal growth factor receptor (EGFR, Homo sapiens, UniProt P00533, del747-752/P753S)
EGFR G719S: Epidermal growth factor receptor (EGFR, Homo sapiens, UniProt P00533, G719S)
EGFR del752-759: Epidermal growth factor receptor (EGFR, Homo sapiens, UniProt P00533, del752-759)

`c1cncc(-c2cccc(Nc3nccc(NC4CCCCC4)n3)c2)c1` has a remaining binding of 38% (EGFR del746-750; binding; competition with immobilised ligand; 10 µM).
With `O=C(c1ccc(Nc2nccc(-c3cc4ccccc4s3)n2)cc1)N1CCC(N2CCCC2)CC1` the remaining binding was 82% (EGFR del747-750/T751S; binding; competition with immobilised ligand; 1 µM).
`COc1ccnn2ncc(-c3ccnc(N(C)C)n3)c12` gave a remaining binding of 92% (Epidermal growth factor receptor (EGFR, Homo sapiens, UniProt P00533, G719C); binding; 1 µM).
`CCOCCn1cc(C(=O)Nc2ccc(-n3nc(-c4cccnc4)cc3C(F)(F)F)cn2)ccc1=O` gave a remaining binding of 96% (EGFR A750P/del747-749; cell-free assay; competition with immobilised ligand; 1 µM).
For `O=C(NCCCN1CCOCC1)c1ccc(Nc2nccc(-c3cc4ccccc4s3)n2)cc1`, the remaining binding was 88% (EGFR L858R; binding; competition with immobilised ligand; 1 µM).
The remaining binding of `CCOC(=O)c1cc2cc(-c3cc(C(=O)NCc4ccc(C(=O)O)cc4)nn3C)ccc2[nH]1` is reported as 89% (EGFR T790M; cell-free assay; competition with immobilised ligand; 0.1 µM).
For `N[C@H]1CCN(c2nccc(-c3cnn4ncccc34)n2)C1`, the remaining binding was 100% (EGFR L858R; binding; 1 µM).
The remaining binding of `CNC(=O)c1ccc(Nc2ncc(C(F)(F)F)c(NCc3nccnc3N(C)S(C)(=O)=O)n2)cc1` is reported as 100% (EGFR L861Q; cell-free assay; competition with immobilised ligand; 0.1 µM).
The remaining binding of `O=C(Nc1c[nH]nc1C(=O)NC1CCNCC1)c1cc(F)cc(F)c1` is reported as 100% (EGFR del747-752/P753S; binding; competition with immobilised ligand; 1 µM).
`CC1CCCN1c1nccc(-c2cnn3ncccc23)n1` (stereo not shown) gave a remaining binding of 75% (EGFR del746-750; binding; 1 µM).
`COc1cnc(Nc2cccc(S(N)(=O)=O)c2)nc1N1CCN(c2ccccc2)CC1` gave a remaining binding of 87% (Epidermal growth factor receptor (EGFR, Homo sapiens, UniProt P00533, L858R/T790M); binding; competition with immobilised ligand; 1 µM).
With `O=C(c1ccc(Nc2ncc(Cl)c(-c3cc4ccccc4s3)n2)cc1)N1CCC(N2CCCC2)CC1` the remaining binding was 89% (EGFR del747-750/T751S; binding; competition with immobilised ligand; 1 µM).
For `CN1CCN(c2ccc(Nc3nccc(-c4ccccc4)n3)cc2C(F)(F)F)CC1`, the remaining binding was 98% (EGFR G719S; binding; 10 µM).
`Cc1cnc(Nc2ccc(C(=O)N3CCC(N4CCCC4)CC3)cc2)nc1-c1cc2ccccc2s1` has a remaining binding of 56% (EGFR T790M; binding; competition with immobilised ligand; 1 µM).
The remaining binding of `COc1cnc(Nc2cccc(S(N)(=O)=O)c2)nc1N1CCN(c2ccccc2)C(=O)C1` is reported as 75% (EGFR del747-752/P753S; binding; competition with immobilised ligand; 1 µM).
`COc1cccc(CNC(=O)c2nc3scc(COCc4ccc(C(=O)O)cc4)c3c(=O)[nH]2)c1` gave a remaining binding of 76% (EGFR A750P/del747-749; cell-free assay; competition with immobilised ligand; 1 µM).
The remaining binding of `Cc1cnn2ncc(-c3ccnc(N(C)C)n3)c2c1` is reported as 100% (EGFR L858R; binding; 1 µM).
With `CS(=O)(=O)NCC[C@H](NC(=O)c1cncc2c1cnn2-c1ccc(F)cc1)c1ccnc(S(C)(=O)=O)c1` the remaining binding was 75% (EGFR G719S; cell-free assay; competition with immobilised ligand; 1 µM).
With `CCN1CCN(Cc2ccc(C(=O)Nc3ccc(C)c(Oc4ccc5c(c4)CC(=O)N5)c3)cc2C(F)(F)F)CC1` the remaining binding was 100% (EGFR del752-759; binding; competition with immobilised ligand; 1 µM).
`C[C@@H]1CCN(c2nccc(-c3cnn4ncccc34)n2)C1` gave a remaining binding of 92% (EGFR L861Q; binding; 1 µM).
`C[C@H](NC(=O)c1cnc2n1[C@](C)(Cc1ccc(C#N)cc1)C(=O)N2c1cc(Cl)c(F)c(Cl)c1)C(=O)NC1(c2ccccn2)CC1` gave a remaining binding of 100% (EGFR del752-759; cell-free assay; competition with immobilised ligand; 1 µM).
The remaining binding of `O=C(c1ccc(Nc2ncc(Cl)c(-c3ccc(Cl)s3)n2)cc1)N1CCC(N2CCCC2)CC1` is reported as 100% (EGFR del747-750/T751S; binding; competition with immobilised ligand; 1 µM).
`CN1CCN(c2ccc(Nc3nccc(-c4cccc([N+](=O)[O-])c4)n3)cc2C(F)(F)F)CC1` has a remaining binding of 96% (EGFR L861Q; binding; 10 µM).
`CN(CCCC(F)(F)F)c1nccc(-c2cnn3ncccc23)n1` gave a remaining binding of 80% (EGFR del746-750; binding; 1 µM).
`O=C(NCC1CCOCC1)c1n[nH]cc1NC(=O)c1c(F)cccc1F` has a remaining binding of 96% (EGFR A750P/del747-749; binding; competition with immobilised ligand; 1 µM).
`Cc1c(NC(=O)c2cc(C(N)=O)nc3cc(F)ccc23)c(C(F)(F)F)nn1Cc1ccc(C(C)(C)C)cc1` gave a remaining binding of 100% (EGFR A750P/del747-749; cell-free assay; competition with immobilised ligand; 1 µM).
The remaining binding of `COc1ncc2cc3ccccc3nc2c1C#N` is reported as 95% (EGFR G719S; cell-free assay; competition with immobilised ligand; 5 µM).
With `O=C(NCCCN1CCOCC1)c1ccc(Nc2ncc(Cl)c(-c3ccc(Cl)s3)n2)cc1` the remaining binding was 72% (EGFR A750P/del747-749; binding; competition with immobilised ligand; 1 µM).
`CN(C)c1ncc(F)c(-c2cnn3ncccc23)n1` gave a remaining binding of 100% (EGFR L861Q; binding; 1 µM).
The remaining binding of `Cc1c(-c2ccccc2)oc2c(C(=O)OCCN3CCCCC3)cccc2c1=O` is reported as 88% (Epidermal growth factor receptor (EGFR, Homo sapiens, UniProt P00533); cell-free assay; competition with immobilised ligand; 10 µM).
`Nc1ncc2c(n1)-c1c([nH]c3ccc(C#CC4CC4)cc13)CCCC2` has a remaining binding of 56% (EGFR del747-752/P753S; binding; competition with immobilised ligand; 1 µM).
`CCC(=N\O)/C(C)=C/c1ccc(F)cc1` has a remaining binding of 100% (EGFR T790M; cell-free assay; competition with immobilised ligand; 1 µM).
`CNC(=O)[C@@H]1CC[C@@H](n2c(-c3ccc4cnccc4c3)nc3ccc(C(=O)NCc4cccc(C(N)=O)c4)cc32)C1` gave a remaining binding of 100% (EGFR A750P/del747-749; binding; competition with immobilised ligand; 1 µM).
The remaining binding of `c1cnn2ncc(-c3ccnc(N4CCC45COC5)n3)c2c1` is reported as 96% (EGFR L861Q; binding; 1 µM).
